Test results published in ChEMBL document CHEMBL1129239, “Synthesis and structure--activity relationships of fused imidazopyridines: a new series of benzodiazepine receptor ligands” (J Med Chem, 1996).
Active and inactive are the calls of the source. No cut-off for these calls is given here.

Columns and labels:
[1] = molecular target: GABA-A receptor; anion channel; assay: Displacement of [3H]diazepam from rat cerebral cortex benzodiazepine receptor; assay type: tissue-based
Mus musculus [2] = assay: Inverse agonist activity was evaluated by mouse pentylenetetrazole (PTZ) proconvulsant activity test; by administering 75 mg/kg convulsive dose of PTZ, 1 hr after oral administration of test compound; assay type: functional
Summary of the method: (§1)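 Male mice, 8-16 per group. Test compound given po, followed 1 h later by a subconvulsive dose of PTZ (75 mg/kg sc). Tonic convulsions and death were scored over a 2-h observation.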

Mus musculus [3] = assay: Inverse agonist activity was evaluated by mouse pentylenetetrazole (PTZ) proconvulsant activity test; by peroral administration of 90 mg/kg convulsive dose of PTZ.; assay type: functional; conditions: route oral
Mus musculus [4] = assay: Agonist activity was evaluated by mouse pentylenetetrazole (PTZ) convulsant test; inactive to 10 mg/kg administered intravenously; assay type: functional, organism-based; design: dose 10 mg/kg
Mus musculus [5] = assay: Inverse agonist activity was evaluated by mouse pentylenetetrazole (PTZ) proconvulsant activity test; by peroral administration of 90 mg/kg convulsive dose of PTZ; inactive to 10 mg/kg administered intravenously; assay type: functional, organism-based
Mus musculus [6] = assay: Inverse agonist activity was evaluated by Mouse pentylenetetrazole (PTZ) proconvulsant activity test; by administering 75 mg/kg convulsive dose of PTZ, 1 hr after oral administration of test compound; assay type: functional; summary of the method: as §1
Mus musculus [7] = assay: Inverse agonist activity was evaluated by Mouse pentylenetetrazole (PTZ) proconvulsant activity test; by peroral administration of 90 mg/kg convulsive dose of PTZ; inactive to 10 mg/kg administered intravenously; assay type: functional, organism-based
Mus musculus [8] = species: Mus musculus; assay: Activity in mouse pentylenetetrazole convulsant test.; assay type: functional
Summary of the method: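 Male mice, 8-16 per group. Test compound dosed orally 1 h before sc PTZ, either a convulsive 125 mg/kg (protection) or a subconvulsive 75 or 90 mg/kg (potentiation). Animals were watched 2 h for tonic convulsions and death. ED50 came from probit analysis.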

Mus musculus [9] = assay: Inverse agonist activity was evaluated by Mouse pentylenetetrazole (PTZ) proconvulsant activity test 9.76-20.68 mg/kg by peroral administration of 90 mg/kg convulsive dose of PTZ.; assay type: functional; conditions: route oral
Mus musculus [10] = assay: Inverse agonist activity was evaluated by Mouse pentylenetetrazole (PTZ) proconvulsant activity test at 50 mg/kg by administering 75 mg/kg convulsive dose of PTZ, 1 hr after oral administration of test compound; assay type: functional; summary of the method: as §1
Mus musculus [11] = assay: Inverse agonist activity was evaluated by mouse pentylenetetrazole (PTZ) proconvulsant activity test at 10 mg/kg by peroral administration of 90 mg/kg convulsive dose of PTZ.; assay type: functional
Mus musculus [12] = assay: Inverse agonist activity was evaluated by Mouse pentylenetetrazole (PTZ) proconvulsant activity test at 22.39-75 mg/kg by peroral administration of 90 mg/kg convulsive dose of PTZ.; assay type: functional; conditions: route oral
Mus musculus [13] = assay: Inverse agonist activity was evaluated by Mouse pentylenetetrazole (PTZ) proconvulsant activity test at 25.87-58.54 mg/kg by administering 75 mg/kg convulsive dose of PTZ, 1 hr after oral administration of test compound; assay type: functional; summary of the method: as §1
Mus musculus [14] = assay: Inverse agonist activity was evaluated by Mouse pentylenetetrazole (PTZ) proconvulsant activity test at 14.6-34.51 mg/kg by peroral administration of 90 mg/kg convulsive dose of PTZ.; assay type: functional; conditions: route oral
Mus musculus [15] = assay: Inverse agonist activity was evaluated by Mouse pentylenetetrazole (PTZ) proconvulsant activity test at 11.71-22.28 mg/kg by administering 75 mg/kg convulsive dose of PTZ, 1 hr after oral administration of test compound; assay type: functional; summary of the method: as §1
Mus musculus [16] = assay: Inverse agonist activity was evaluated by Mouse pentylenetetrazole (PTZ) proconvulsant activity test; at 3.64-18.28 mg/kg by peroral administration of 90 mg/kg convulsive dose of PTZ.; assay type: functional; conditions: route oral
Mus musculus [17] = assay: Inverse agonist activity was evaluated by Mouse pentylenetetrazole (PTZ) proconvulsant activity test at 28.18 mg/kg by administering 75 mg/kg convulsive dose of PTZ, 1 hr after oral administration of test compound; assay type: functional; summary of the method: as §1
Mus musculus [18] = assay: Inverse agonist activity was evaluated by Mouse pentylenetetrazole (PTZ) proconvulsant activity test; at 7.7-119.81 mg/kg by peroral administration of 90 mg/kg convulsive dose of PTZ.; assay type: functional; conditions: route oral
Mus musculus [19] = assay: Inverse agonist activity was evaluated by Mouse pentylenetetrazole (PTZ) proconvulsant activity test at 4.54-12.28 mg/kg by administering 75 mg/kg convulsive dose of PTZ, 1 hr after oral administration of test compound; assay type: functional; summary of the method: as §1
Mus musculus [20] = assay: Inverse agonist activity was evaluated by Mouse pentylenetetrazole (PTZ) proconvulsant activity test at 3.53-11.93 mg/kg by peroral administration of 90 mg/kg convulsive dose of PTZ.; assay type: functional; conditions: route oral
Mus musculus [21] = assay: Agonist activity was evaluated by mouse pentylenetetrazole (PTZ) convulsant test after p.o. administration; conditions: po
Mus musculus [22] = assay: Inverse agonist activity was evaluated by Mouse pentylenetetrazole (PTZ) proconvulsant activity test; by peroral administration of 90 mg/kg convulsive dose of PTZ.; assay type: functional; conditions: route oral
Mus musculus [23] = assay: Inverse agonist activity was evaluated by mouse pentylenetetrazole (PTZ) proconvulsant activity test; by administering 75 mg/kg convulsive dose of PTZ, 1 hr after oral administration of test compound; In active to 10 iv; assay type: functional, organism-based; design: dose 75 mg/kg; summary of the method: as §1
Mus musculus [24] = assay: Inverse agonist activity was evaluated by mouse pentylenetetrazole (PTZ) proconvulsant activity test at 6.7-16.7 mg/kg by peroral administration of 90 mg/kg convulsive dose of PTZ; assay type: functional; conditions: route oral

SMILES	Ki [1]	ED50 (Mus musculus [8])	other results
c1cc(-c2nc3c4c(ncc3[nH]2)CCC4)no1	5.3 nM	–	ED50 (Mus musculus [2]): 9.22 mg/kg; ED50 (Mus musculus [3]): 4.72 mg/kg
Clc1cccc2c1ncc1[nH]c(-c3ccon3)nc12	524 nM	–	ED50 (Mus musculus [4]): inactive; Animals affected (Mus musculus [5]): inactive
c1ccc2c(c1)ncc1[nH]c(-c3ccno3)nc12	1 nM	–	ED50 (Mus musculus [4]): inactive; ED50 (Mus musculus [6]): 1.94 mg/kg; ED50 (Mus musculus [7]): inactive
Cc1cc(-c2nc3c(cnc4cc(Cl)ccc43)[nH]2)on1	18.8 nM	29.8 mg/kg	–
Clc1ccc(-c2nc3c(cnc4ccccc43)[nH]2)cc1	270 nM	–	–
Cc1cc(-c2nc3c4c(ncc3[nH]2)CCC4)on1	14.6 nM	5.97 mg/kg	–
O=C1C2C=Nc3ccccc3C2=NN1c1ccccc1 (stereo not given) [CGS-8216]	–	–	ED50 (Mus musculus [6]): 25 mg/kg
Cc1cc(-c2nc3c4c(ncc3[nH]2)CCCCC4)on1	15.6 nM	12.4 mg/kg	–
Clc1ccc2[nH]cc3nc(-c4ccon4)nc-3c2c1	0.8 nM	–	ED50 (Mus musculus [9]): 14.2 mg/kg; Animals affected (Mus musculus [10]): 25%
Cc1cc(-c2nc3c(cnc4cc(F)ccc43)[nH]2)on1	1.4 nM	5.15 mg/kg	–
c1cc(-c2nc3c4c(ncc3[nH]2)CCCC4)no1	1.2 nM	–	ED50 (Mus musculus [4]): inactive; Animals affected (Mus musculus [5]): inactive
COc1ccc2c3nc(-c4cc(C)no4)nc-3c[nH]c2c1	9.5 nM	–	ED50 (Mus musculus [4]): inactive; ED50 (Mus musculus [6]): 46.2 mg/kg; Animals affected (Mus musculus [7]): inactive
Fc1cccc2c1ncc1[nH]c(-c3ccon3)nc12	40 nM	–	Animals affected (Mus musculus [11]): 37.5%
c1csc(-c2nc3c[nH]c4ccccc4c-3n2)c1	1.7 nM	–	–
Cc1cc(-c2nc3c4c(ncc3[nH]2)CCCC4)on1	2.2 nM	8.12 mg/kg	–
Cc1cc(-c2nc3c(cnc4ccccc43)[nH]2)cs1	4.5 nM	–	–
Clc1ccc2c3nc(-c4ccon4)nc-3c[nH]c2c1	3.5 nM	27.2 mg/kg	–
Cc1cc(-c2nc3c(cnc4ccc(F)cc43)[nH]2)on1	1.1 nM	5.41 mg/kg	–
Cc1cc(-c2nc3c(cnc4c(F)cccc43)[nH]2)on1	302 nM	–	ED50 (Mus musculus [4]): inactive
CCc1cc(-c2nc3c(cnc4ccccc43)[nH]2)no1	1.1 nM	19.2 mg/kg	–

SMILES	Ki [1]	ED50 (Mus musculus [8])	other results
Cc1cc(-c2nc3c(cnc4cccc(Cl)c43)[nH]2)on1	13.7 nM	8.53 mg/kg	–
Fc1ccc2c3nc(-c4ccon4)nc-3c[nH]c2c1	0.9 nM	39.9 mg/kg	–
Cc1cc(-c2nc3c(cnc4ccccc43)[nH]2)on1	0.9 nM	5.89 mg/kg	–
Cc1cc(-c2nc3c4c(ncc3[nH]2)CCOC4)on1	3.3 nM	11.2 mg/kg	–
COc1ccc2[nH]cc3nc(-c4ccon4)nc-3c2c1	0.5 nM	–	ED50 (Mus musculus [12]): 31.5 mg/kg; Animals affected (Mus musculus [10]): 25%
COc1ccc2[nH]cc3nc(-c4cc(C)no4)nc-3c2c1	0.9 nM	21.6 mg/kg	–
Cc1cc(-c2nc3c(cnc4ccc(Cl)cc43)[nH]2)on1	0.5 nM	10.6 mg/kg	–
c1ccc(-c2nc3c(cnc4ccccc43)[nH]2)cc1	22 nM	–	–
Cc1cc(-c2nc3c(cnc4c(Cl)cccc43)[nH]2)on1	–	–	ED50 (Mus musculus [4]): inactive; Animals affected (Mus musculus [7]): inactive
c1cc(-c2nc3c4c(ncc3[nH]2)CCCCC4)no1	5.2 nM	–	ED50 (Mus musculus [4]): inactive; Animals affected (Mus musculus [7]): inactive
Fc1cccc2[nH]cc3nc(-c4ccon4)nc-3c12	3.4 nM	–	ED50 (Mus musculus [13]): 35.7 mg/kg; ED50 (Mus musculus [14]): 21.2 mg/kg
COc1ccc2c3nc(-c4ccon4)nc-3c[nH]c2c1	7.2 nM	–	ED50 (Mus musculus [15]): 16.2 mg/kg; ED50 (Mus musculus [16]): 8.77 mg/kg
Fc1ccc2[nH]cc3nc(-c4ccon4)nc-3c2c1	0.8 nM	–	ED50 (Mus musculus [17]): 64.1 mg/kg; ED50 (Mus musculus [18]): 16.5 mg/kg
Clc1cccc2[nH]cc3nc(-c4ccon4)nc-3c12	7.8 nM	–	ED50 (Mus musculus [19]): 7.21 mg/kg; ED50 (Mus musculus [20]): 5.95 mg/kg
CCc1cc(-c2nc3c(cnc4ccccc43)[nH]2)on1	1.2 nM	13.5 mg/kg	–
Cc1cc(-c2nc3c(cnc4ccccc43)[nH]2)no1	0.9 nM	16.4 mg/kg	–
Cc1cc(-c2nc3c(cnc4cccc(F)c43)[nH]2)on1	4.9 nM	4.86 mg/kg	–
CN1C(=O)CN=C(c2ccccc2)c2cc(Cl)ccc21 [DIAZEPAM]	–	–	ED50 (Mus musculus [21]): 0.67 mg/kg
c1cc(-c2nc3c[nH]c4c(c-3n2)COCC4)no1	2.7 nM	–	ED50 (Mus musculus [6]): 25 mg/kg; ED50 (Mus musculus [22]): 19.6 mg/kg
c1ccc2c(c1)ncc1[nH]c(-c3ccon3)nc12	0.6 nM	–	ED50 (Mus musculus [23]): inactive; ED50 (Mus musculus [24]): 10.1 mg/kg
